Reference: ChEMBL document CHEMBL4689842, “EUbOPEN Chemogenomics Library wave 1” (2021)

What was measured:
Assay type in all cases: toxicity, cell-based
Fibroblast = assay: Multiplex assay against human fibroblast
How it was run: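 On a CQ1 microscope at 37°C and 5% CO2, live cells were imaged after compound addition. They had been stained at seeding with Hoechst33342, BioTracker Green Microtubule Cytoskeleton Dye, MitoTracker Red and Annexin V Alexa Fluor 680. CellPathfinder machine-learning gating assigned cells to Hoechst high-intensity objects or normal cells, normal cells to healthy, pyknosed or fragmented nuclei, and pyknosed cells to mitotic or apoptotic. Tubulin, mitochondrial-mass and membrane-permeability phenotypes are per cents of healthy-nucleus cells.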

HEK-293T = assay: Incucyte cell viability with HEK293T; details: human, 10 µM, compound concentration 10 uM; further: filed as whole numbers so only -1 and 0 and 1 occur
U2OS = assay: Incucyte cell viability with U2OS; details: human, 10 µM, compound concentration 10 uM; further: filed as whole numbers so only -1 and 0 and 1 occur
[1] = 12 h, 1 µM, compound concentration 1 uM, replicate 1
[2] = 12 h, 1 µM, compound concentration 1 uM, replicate 2
[3] = 12 h, 10 µM, compound concentration 10 uM, replicate 1
[4] = 12 h, 10 µM, compound concentration 10 uM, replicate 2
[5] = 24 h, 1 µM, compound concentration 1 uM, replicate 1
[6] = 24 h, 1 µM, compound concentration 1 uM, replicate 2
[7] = 24 h, 10 µM, compound concentration 10 uM, replicate 1
[8] = 24 h, 10 µM, compound concentration 10 uM, replicate 2
[9] = 6 h, replicate number 1, timepoint 6 hours
[10] = 12 h, replicate number 1, timepoint 12 hours
[11] = 18 h, replicate number 1, timepoint 18 hours
[12] = 24 h, replicate number 1, timepoint 24 hours

## Cl.Cn1c2c(c3ccc(Cl)c(Cl)c31)C(C#N)C1(CCNCC1)NC2=O (configuration not stated)
Fibroblast; [1]
  Population Apoptotic (%): 75%
  Population Fragmented Nuclei (%): 35%
  Population Healthy Nuclei (%): 51%
  Population Hoechst High Intensity Objects (%): 11%
  Population Membrane Permeable-Phenotype (%): 8%
  Population Mitochondria Different-Phenotype (%): 2%
  Population Mitotic Cells (%): 25%
  Population Normal (%): 88%
  Population Pyknosed Nuclei (%): 13%
  Population Tubulin-Different-Phenotype (%): 6%
  Total Cell Count: 332
Fibroblast; [2]
  Population Apoptotic (%): 50%
  Population Fragmented Nuclei (%): 59%
  Population Healthy Nuclei (%): 33%
  Population Hoechst High Intensity Objects (%): 32%
  Population Membrane Permeable-Phenotype (%): 9%
  Population Mitochondria Different-Phenotype (%): 9%
  Population Mitotic Cells (%): 50%
  Population Normal (%): 67%
  Population Pyknosed Nuclei (%): 6%
  Population Tubulin-Different-Phenotype (%): 9%
  Total Cell Count: 92
Fibroblast; [3]
  Population Apoptotic (%): 64%
  Population Fragmented Nuclei (%): 44%
  Population Healthy Nuclei (%): 40%
  Population Hoechst High Intensity Objects (%): 19%
  Population Membrane Permeable-Phenotype (%): 8%
  Population Mitochondria Different-Phenotype (%): 6%
  Population Mitotic Cells (%): 35%
  Population Normal (%): 80%
  Population Pyknosed Nuclei (%): 14%
  Population Tubulin-Different-Phenotype (%): 37%
  Total Cell Count: 482
Fibroblast; [4]
  Population Apoptotic (%): 40%
  Population Fragmented Nuclei (%): 48%
  Population Healthy Nuclei (%): 39%
  Population Hoechst High Intensity Objects (%): 23%
  Population Membrane Permeable-Phenotype (%): 5%
  Population Mitochondria Different-Phenotype (%): 2%
  Population Mitotic Cells (%): 60%
  Population Normal (%): 76%
  Population Pyknosed Nuclei (%): 11%
  Population Tubulin-Different-Phenotype (%): 73%
  Total Cell Count: 112
Fibroblast; [5]
  Population Apoptotic (%): 67%
  Population Fragmented Nuclei (%): 38%
  Population Healthy Nuclei (%): 50%
  Population Hoechst High Intensity Objects (%): 15%
  Population Membrane Permeable-Phenotype (%): 4%
  Population Mitochondria Different-Phenotype (%): 3%
  Population Mitotic Cells (%): 32%
  Population Normal (%): 84%
  Population Pyknosed Nuclei (%): 10%
  Population Tubulin-Different-Phenotype (%): 4%
  Total Cell Count: 379
Fibroblast; [6]
  Population Apoptotic (%): 0%
  Population Fragmented Nuclei (%): 67%
  Population Healthy Nuclei (%): 31%
  Population Hoechst High Intensity Objects (%): 29%
  Population Membrane Permeable-Phenotype (%): 9%
  Population Mitochondria Different-Phenotype (%): 0%
  Population Mitotic Cells (%): 100%
  Population Normal (%): 70%
  Population Pyknosed Nuclei (%): 1%
  Population Tubulin-Different-Phenotype (%): 19%
  Total Cell Count: 95
Fibroblast; [7]
  Population Apoptotic (%): 61%
  Population Fragmented Nuclei (%): 28%
  Population Healthy Nuclei (%): 55%
  Population Hoechst High Intensity Objects (%): 37%
  Population Membrane Permeable-Phenotype (%): 6%
  Population Mitochondria Different-Phenotype (%): 10%
  Population Mitotic Cells (%): 38%
  Population Normal (%): 62%
  Population Pyknosed Nuclei (%): 15%
  Population Tubulin-Different-Phenotype (%): 38%
  Total Cell Count: 492
Fibroblast; [8]
  Population Apoptotic (%): 87%
  Population Fragmented Nuclei (%): 42%
  Population Healthy Nuclei (%): 42%
  Population Hoechst High Intensity Objects (%): 43%
  Population Membrane Permeable-Phenotype (%): 9%
  Population Mitochondria Different-Phenotype (%): 14%
  Population Mitotic Cells (%): 12%
  Population Normal (%): 56%
  Population Pyknosed Nuclei (%): 16%
  Population Tubulin-Different-Phenotype (%): 42%
  Total Cell Count: 89
HEK-293T; [9]
  Growth Rate: 0
HEK-293T; [10]
  Growth Rate: 0
HEK-293T; [11]
  Growth Rate: 0
HEK-293T; [12]
  Growth Rate: 0
U2OS; 0 h, replicate number 1, timepoint 0 hours
  Growth Rate: 0
U2OS; [9]
  Growth Rate: 0
U2OS; [10]
  Growth Rate: 0
U2OS; [11]
  Growth Rate: 0
U2OS; [12]
  Growth Rate: 0
